Columns and labels:
Rattus norvegicus [1] = assay: Radioactivity was determined in heart tissues of female fischer 344 rats by intravenous administration after 5 minutes; format: ADME, organism-based; conditions: in vivo
In short: (§1)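 Female Fischer 344 rats, 10–12 weeks, 170–200 g, fed ad libitum. The 82Br-labeled fatty acid was taken up in 0.5 mL absolute ethanol and added dropwise to stirred 6% bovine serum albumin at ~40 °C (final ethanol 10%), then 0.22-μm filtered. Dosing was a lateral tail vein injection under ether anesthesia. Rats were killed by cervical fracture at the stated time and blood was taken by cardiac puncture.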

Rattus norvegicus [2] = assay: Radioactivity was determined in blood tissues of female fischer 344 rats by intravenous administration after 1 hour; format: ADME, organism-based; conditions: in vivo; in short: as §1
Rattus norvegicus [3] = assay: Radioactivity was determined in thyroid of female fischer 344 rats by intravenous administration after 5 minutes; format: ADME, organism-based, Thyroid gland; conditions: in vivo; in short: as §1
Rattus norvegicus [4] = assay: Radioactivity was determined in lung tissues of female fischer 344 rats by intravenous administration after 2 hours; format: ADME, organism-based; conditions: in vivo; in short: as §1
Rattus norvegicus [5] = assay: Radioactivity was determined in thyroid of female fischer 344 rats by intravenous administration after 30 minutes; format: ADME, organism-based, Thyroid gland; conditions: in vivo, 0.5 h; in short: as §1
Rattus norvegicus [6] = assay: Radioactivity was determined in kidneys of female fischer 344 rats by intravenous administration after 5 minutes; format: ADME, organism-based, Kidney; conditions: in vivo; in short: as §1
Rattus norvegicus [7] = assay: Radioactivity was determined in blood tissues of female fischer 344 rats by intravenous administration after 2 hours; format: ADME, organism-based; conditions: in vivo; in short: as §1
Rattus norvegicus [8] = assay: Radioactivity was determined in heart tissues of female fischer 344 rats by intravenous administration after 2 hours; format: ADME, organism-based; conditions: in vivo; in short: as §1
Rattus norvegicus [9] = assay: Radioactivity was determined in thyroid of female fischer 344 rats by intravenous administration after 2 hours; format: ADME, organism-based, Thyroid gland; conditions: in vivo; in short: as §1
Rattus norvegicus [10] = assay: Radioactivity was determined in lung tissues of female fischer 344 rats by intravenous administration after 5 minutes; format: ADME, organism-based; conditions: in vivo; in short: as §1
Rattus norvegicus [11] = assay: Radioactivity was determined in liver tissues of female fischer 344 rats by intravenous administration after 30 minutes; format: ADME, organism-based; conditions: in vivo, 0.5 h; in short: as §1
Rattus norvegicus [12] = assay: Radioactivity was determined in thyroid of female fischer 344 rats by intravenous administration after 1 hour; format: ADME, organism-based, Thyroid gland; conditions: in vivo; in short: as §1
Rattus norvegicus [13] = assay: Radioactivity was determined in lung tissues of female fischer 344 rats by intravenous administration after 1 hour; format: ADME, organism-based; conditions: in vivo; in short: as §1
Rattus norvegicus [14] = assay: Radioactivity was determined in liver tissues of female fischer 344 rats by intravenous administration after 5 minutes; format: ADME, organism-based; conditions: in vivo; in short: as §1
Rattus norvegicus [15] = assay: Radioactivity was determined in heart tissues of female fischer 344 rats by intravenous administration after 1 hour; format: ADME, organism-based; conditions: in vivo; in short: as §1
Rattus norvegicus [16] = assay: Radioactivity was determined in heart tissues of female fischer 344 rats by intravenous administration after 30 minutes; format: ADME, organism-based; conditions: in vivo, 0.5 h; in short: as §1
Rattus norvegicus [17] = assay: Radioactivity was determined in liver tissues of female fischer 344 rats by intravenous administration after 1 hour; format: ADME, organism-based; conditions: in vivo; in short: as §1
Rattus norvegicus [18] = assay: Radioactivity was determined in lung tissues of female fischer 344 rats by intravenous administration after 30 minutes; format: ADME, organism-based; conditions: in vivo, 0.5 h; in short: as §1
Rattus norvegicus [19] = assay: Radioactivity was determined in blood tissues of female fischer 344 rats by intravenous administration after 30 minutes; format: ADME, organism-based; conditions: in vivo, 0.5 h; in short: as §1
Rattus norvegicus [20] = assay: Radioactivity was determined in blood tissues of female fischer 344 rats by intravenous administration after 5 minutes; format: ADME, organism-based; conditions: in vivo; in short: as §1
Rattus norvegicus [21] = assay: Radioactivity was determined in liver tissues of female fischer 344 rats by intravenous administration after 2 hours; format: ADME, organism-based; conditions: in vivo; in short: as §1
Rattus norvegicus [22] = assay: Radioactivity was determined in kidneys of female fischer 344 rats by intravenous administration after 30 minutes; format: ADME, organism-based, Kidney; conditions: in vivo, 0.5 h; in short: as §1
Rattus norvegicus [23] = assay: Radioactivity was determined in blood tissues of female fischer 344 rats by intravenous administration after 1 day; format: ADME, organism-based; conditions: in vivo, 24 h; in short: as §1
Rattus norvegicus [24] = assay: Radioactivity was determined in heart tissues of female fischer 344 rats by intravenous administration after 1 day; format: ADME, organism-based; conditions: in vivo, 24 h; in short: as §1
Rattus norvegicus [25] = assay: Radioactivity was determined in liver tissues of female fischer 344 rats by intravenous administration after 1 day; format: ADME, organism-based; conditions: in vivo, 24 h; in short: as §1
Rattus norvegicus [26] = assay: Radioactivity was determined in lung tissues of female fischer 344 rats by intravenous administration after 1 day; format: ADME, organism-based; conditions: in vivo, 24 h; in short: as §1

SMILES	Dose/g (Rattus norvegicus [1]) [%]	Dose/g (Rattus norvegicus [2]) [%]	Dose/g (Rattus norvegicus [6]) [%]	Dose/g (Rattus norvegicus [10]) [%]	Dose/g (Rattus norvegicus [11]) [%]	Dose/g (Rattus norvegicus [13]) [%]	Dose/g (Rattus norvegicus [14]) [%]	Dose/g (Rattus norvegicus [15]) [%]	Dose/g (Rattus norvegicus [16]) [%]	Dose/g (Rattus norvegicus [17]) [%]	Dose/g (Rattus norvegicus [18]) [%]	Dose/g (Rattus norvegicus [19]) [%]	Dose/g (Rattus norvegicus [20]) [%]	Dose/g (Rattus norvegicus [22]) [%]	further results
O=C(O)CCC[Te]CCCCCCCCCCC/C=C/I	3.99	0.19													
O=C(O)CCC[Te]CCCCCCCCCCC/C=C/Br (stereo in doubt; form 1)	2.77	0.43	1.62	1.26	6.13	1.61	7.33	3.01	2.51	5.47	1.53	0.61	0.13	1.49	Dose/g (Rattus norvegicus [3]): 7.56%; Dose/g (Rattus norvegicus [4]): 1.49%; Dose/g (Rattus norvegicus [5]): 10.86%; Dose/g (Rattus norvegicus [7]): 0.46%; Dose/g (Rattus norvegicus [8]): 2.56%; Dose/g (Rattus norvegicus [9]): 9.52%; Dose/g (Rattus norvegicus [12]): 9.26%; Dose/g (Rattus norvegicus [21]): 5%
O=C(O)CCC[Te]CCCCCCCCCCC/C=C/Br (stereo in doubt; form 2)	3.28	0.39	2.31	1.91	6.79	1.88	6.87	3.47	3.79	6.04	2.08	0.34	0.18	2.15	Dose/g (Rattus norvegicus [23]): 0.88%; Dose/g (Rattus norvegicus [24]): 2.6%; Dose/g (Rattus norvegicus [25]): 3.15%; Dose/g (Rattus norvegicus [26]): 1.48%

— ChEMBL document CHEMBL1122968, “Myocardial imaging agents: synthesis, characterization, and evaluation of (Z)- and (Z,E)-18-[82Br]bromo-5-tellura-17-octadecenoic acids” (J Med Chem, 1985)
